Test results taken from the M2OR odorant receptor database.

Key:
Settings in all cases: stereoisomer not certain
OR2A5 I126V A202S A255T = system: OR2A5 I126V A202S A255T
Summary of the method: (§1)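 Assay methods differ from source to source, frequently being transient luciferase assays in mammalian cell lines. For each receptor–molecule pair, the label responsive (active) applies when the original authors judged the measured signal statistically different from baseline, and non-responsive (inactive) applies otherwise.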

OR2A7 (Homo sapiens) = biological target: T1, OR2A7 (Homo sapiens) (UniProt Q96R45)
T1 sequence (whole entry): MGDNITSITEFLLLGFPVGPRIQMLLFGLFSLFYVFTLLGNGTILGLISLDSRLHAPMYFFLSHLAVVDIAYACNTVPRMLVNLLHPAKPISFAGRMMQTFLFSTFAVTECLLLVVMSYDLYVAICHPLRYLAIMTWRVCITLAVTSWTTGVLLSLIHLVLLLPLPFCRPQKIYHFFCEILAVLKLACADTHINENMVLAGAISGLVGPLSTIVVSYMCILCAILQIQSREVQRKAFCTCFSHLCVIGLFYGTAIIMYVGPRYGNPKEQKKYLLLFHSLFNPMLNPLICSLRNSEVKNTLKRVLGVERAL
Summary of the method: as §1

OR2A7 = system: OR2A7
OR2A7, sequence (as listed by the source): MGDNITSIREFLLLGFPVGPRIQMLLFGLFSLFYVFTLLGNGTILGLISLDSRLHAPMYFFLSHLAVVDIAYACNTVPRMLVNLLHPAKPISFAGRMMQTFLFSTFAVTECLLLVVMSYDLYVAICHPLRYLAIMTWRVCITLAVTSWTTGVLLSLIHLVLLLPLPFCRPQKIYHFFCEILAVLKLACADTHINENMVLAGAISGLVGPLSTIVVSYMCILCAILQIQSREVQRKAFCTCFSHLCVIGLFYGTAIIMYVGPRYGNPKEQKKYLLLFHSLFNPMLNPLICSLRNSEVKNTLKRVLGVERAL
Summary of the method: as §1

OR2AE1 (Homo sapiens) = OR2AE1 (Homo sapiens) (UniProt Q8NHA4)
OR2AE1 (Homo sapiens), sequence (Q8NHA4 whole entry): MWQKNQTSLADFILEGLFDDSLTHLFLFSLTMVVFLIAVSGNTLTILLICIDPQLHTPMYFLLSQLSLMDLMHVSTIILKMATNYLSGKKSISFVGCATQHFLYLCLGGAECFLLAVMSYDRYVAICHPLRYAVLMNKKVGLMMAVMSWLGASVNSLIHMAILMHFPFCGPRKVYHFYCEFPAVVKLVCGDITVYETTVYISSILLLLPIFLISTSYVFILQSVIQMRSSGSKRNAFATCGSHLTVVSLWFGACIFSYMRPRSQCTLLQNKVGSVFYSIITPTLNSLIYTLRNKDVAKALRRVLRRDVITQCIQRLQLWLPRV
Summary of the method: as §1

OR2AG1 (Homo sapiens) = OR2AG1 (Homo sapiens) (UniProt Q9H205)
OR2AG1 (Homo sapiens), sequence (Q9H205 whole entry): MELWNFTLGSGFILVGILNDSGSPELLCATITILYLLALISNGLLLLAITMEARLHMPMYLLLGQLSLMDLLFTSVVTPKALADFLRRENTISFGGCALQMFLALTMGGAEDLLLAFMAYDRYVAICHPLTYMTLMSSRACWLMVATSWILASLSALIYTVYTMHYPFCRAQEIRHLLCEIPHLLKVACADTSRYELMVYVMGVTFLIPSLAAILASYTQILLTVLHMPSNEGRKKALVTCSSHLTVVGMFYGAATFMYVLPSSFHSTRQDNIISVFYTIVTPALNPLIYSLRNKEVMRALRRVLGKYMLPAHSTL
Summary of the method: as §1

OR2AG2 (Homo sapiens) = OR2AG2 (Homo sapiens) (UniProt A6NM03)
OR2AG2 (Homo sapiens), sequence (A6NM03 whole entry): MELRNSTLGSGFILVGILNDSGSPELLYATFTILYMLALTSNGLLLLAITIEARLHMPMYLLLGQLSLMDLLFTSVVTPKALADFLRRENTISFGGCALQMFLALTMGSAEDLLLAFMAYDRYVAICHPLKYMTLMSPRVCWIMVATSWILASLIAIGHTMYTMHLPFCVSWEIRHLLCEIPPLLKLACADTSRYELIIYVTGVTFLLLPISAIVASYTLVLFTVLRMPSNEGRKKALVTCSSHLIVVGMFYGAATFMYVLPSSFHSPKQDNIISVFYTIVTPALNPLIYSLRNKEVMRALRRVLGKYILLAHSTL
Summary of the method: as §1

OR2AK2 (Homo sapiens) = OR2AK2 (Homo sapiens) (UniProt Q8NG84)
OR2AK2 (Homo sapiens), sequence (Q8NG84 whole entry): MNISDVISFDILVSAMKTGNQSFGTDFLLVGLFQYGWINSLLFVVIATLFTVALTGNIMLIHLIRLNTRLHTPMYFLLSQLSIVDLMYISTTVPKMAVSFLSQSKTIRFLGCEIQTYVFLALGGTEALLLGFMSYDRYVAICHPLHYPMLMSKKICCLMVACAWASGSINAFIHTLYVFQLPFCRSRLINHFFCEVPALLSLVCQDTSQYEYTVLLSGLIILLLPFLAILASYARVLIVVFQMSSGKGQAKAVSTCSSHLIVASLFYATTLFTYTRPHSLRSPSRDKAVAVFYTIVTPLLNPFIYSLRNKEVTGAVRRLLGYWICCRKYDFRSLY
Summary of the method: as §1

OR2AP1 (Homo sapiens) = OR2AP1 (Homo sapiens) (UniProt Q8NGE2)
OR2AP1 (Homo sapiens), sequence (Q8NGE2 whole entry): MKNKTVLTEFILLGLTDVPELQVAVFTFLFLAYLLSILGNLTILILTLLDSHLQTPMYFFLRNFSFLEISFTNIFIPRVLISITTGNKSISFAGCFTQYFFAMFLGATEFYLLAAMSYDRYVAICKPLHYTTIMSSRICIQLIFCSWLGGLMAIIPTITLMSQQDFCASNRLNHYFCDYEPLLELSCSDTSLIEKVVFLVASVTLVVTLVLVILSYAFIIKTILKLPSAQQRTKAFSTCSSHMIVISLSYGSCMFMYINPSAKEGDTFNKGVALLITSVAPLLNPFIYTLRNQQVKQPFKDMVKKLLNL
Summary of the method: as §1

OR2AT4 (Homo sapiens) = OR2AT4 (Homo sapiens) (UniProt A6NND4)
OR2AT4 (Homo sapiens), sequence (A6NND4 whole entry): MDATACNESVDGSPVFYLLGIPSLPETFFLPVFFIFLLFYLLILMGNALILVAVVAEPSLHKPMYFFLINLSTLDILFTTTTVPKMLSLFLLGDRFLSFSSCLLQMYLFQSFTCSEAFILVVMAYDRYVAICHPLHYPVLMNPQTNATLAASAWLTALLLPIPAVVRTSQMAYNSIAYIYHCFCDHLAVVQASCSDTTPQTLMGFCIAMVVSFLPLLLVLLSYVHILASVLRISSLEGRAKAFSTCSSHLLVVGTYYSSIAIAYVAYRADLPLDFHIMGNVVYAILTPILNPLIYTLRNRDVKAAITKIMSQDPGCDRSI
Summary of the method: as §1

OR2AJ1 (Homo sapiens) = OR2AJ1 (Homo sapiens) (UniProt Q8NGZ0)
OR2AJ1 (Homo sapiens), sequence (Q8NGZ0 whole entry): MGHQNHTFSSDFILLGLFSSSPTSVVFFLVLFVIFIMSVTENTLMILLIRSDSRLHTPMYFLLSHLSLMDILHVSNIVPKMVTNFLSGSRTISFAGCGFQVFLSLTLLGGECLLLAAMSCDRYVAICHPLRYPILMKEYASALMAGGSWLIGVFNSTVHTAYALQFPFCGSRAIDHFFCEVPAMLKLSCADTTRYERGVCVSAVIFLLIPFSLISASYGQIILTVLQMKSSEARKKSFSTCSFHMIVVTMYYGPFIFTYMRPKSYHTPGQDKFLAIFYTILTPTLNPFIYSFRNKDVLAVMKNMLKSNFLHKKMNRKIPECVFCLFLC
Summary of the method: as §1

Measured: odorant receptor agonist call

C=CCOC(=O)Cc1ccccc1
inactive: OR2A5 I126V A202S A255T | OR2A7 (Homo sapiens) | OR2A7 | OR2AE1 (Homo sapiens) | OR2AG1 (Homo sapiens) | OR2AG2 (Homo sapiens) | OR2AK2 (Homo sapiens) | OR2AP1 (Homo sapiens) | OR2AT4 (Homo sapiens)

COc1ccc(C=O)cc1
inactive: OR2A7 (Homo sapiens)

Cc1c([N+](=O)[O-])c(C)c([N+](=O)[O-])c(C(C)(C)C)c1[N+](=O)[O-]
inactive: OR2A7 (Homo sapiens) | OR2AE1 (Homo sapiens) | OR2AG1 (Homo sapiens) | OR2AG2 (Homo sapiens) | OR2AJ1 (Homo sapiens) | OR2AK2 (Homo sapiens) | OR2AP1 (Homo sapiens) | OR2AT4 (Homo sapiens)

Cc1cccc(C)c1
inactive: OR2A7 (Homo sapiens)
